ChEMBL document CHEMBL5058577, “EUbOPEN Chemogenomics Library 2 (Multiplex)” (2022)

System: U2OS
Test: Multiplex assay against U2OS
Assay type: toxicity, cell-based
Conditions: human
Summary of the method: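 Values for tubulin, mitochondrial-mass and membrane-permeability phenotypes are per cents of cells with healthy nuclei. These cells were identified by CellPathfinder machine-learning gating of live cells that had been stained at seeding with Hoechst33342, BioTracker Green Microtubule Cytoskeleton Dye, MitoTracker Red and Annexin V Alexa Fluor 680 and imaged on a CQ1 microscope at 37°C and 5% CO2 after compound addition. The gating first set Hoechst high-intensity objects apart from normal cells, then split normal cells into healthy, pyknosed or fragmented nuclei, and pyknosed cells into mitotic or apoptotic.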

[1] = 12 h, 1 µM, compound concentration 1 uM, replicate 1
[2] = 12 h, 1 µM, compound concentration 1 uM, replicate 2
[3] = 12 h, 10 µM, compound concentration 10 uM, replicate 1
[4] = 12 h, 10 µM, compound concentration 10 uM, replicate 2
[5] = 24 h, 1 µM, compound concentration 1 uM, replicate 1
[6] = 24 h, 1 µM, compound concentration 1 uM, replicate 2
[7] = 24 h, 10 µM, compound concentration 10 uM, replicate 1
[8] = 24 h, 10 µM, compound concentration 10 uM, replicate 2
[9] = 48 h, 1 µM, compound concentration 1 uM, replicate 1
[10] = 48 h, 1 µM, compound concentration 1 uM, replicate 2
[11] = 48 h, 10 µM, compound concentration 10 uM, replicate 1
[12] = 48 h, 10 µM, compound concentration 10 uM, replicate 2

COCCn1c(C)c(C)s/c1=N\C(=O)C1C(C)(C)C1(C)C
Population Apoptotic (%) [1]: 88%
Population Fragmented Nuclei (%) [1]: 24%
Population Healthy Nuclei (%) [1]: 69%
Population Hoechst High Intensity Objects (%) [1]: 0%
Population Membrane Permeable-Phenotype (%) [1]: 8%
Population Mitochondria Different-Phenotype (%) [1]: 1%
Population Mitotic Cells (%) [1]: 11%
Population Normal (%) [1]: 99%
Population Pyknosed Nuclei (%) [1]: 6%
Population Tubulin-Different-Phenotype (%) [1]: 3%
Total Cell Count [1]: 271
Population Apoptotic (%) [2]: 71%
Population Fragmented Nuclei (%) [2]: 20%
Population Healthy Nuclei (%) [2]: 74%
Population Membrane Permeable-Phenotype (%) [2]: 11%
Population Mitochondria Different-Phenotype (%) [2]: 3%
Population Mitotic Cells (%) [2]: 28%
Population Normal (%) [2]: 100%
Population Pyknosed Nuclei (%) [2]: 5%
Population Tubulin-Different-Phenotype (%) [2]: 5%
Total Cell Count [2]: 135
Population Apoptotic (%) [3]: 73%
Population Fragmented Nuclei (%) [3]: 33%
Population Healthy Nuclei (%) [3]: 52%
Population Hoechst High Intensity Objects (%) [3]: 2%
Population Membrane Permeable-Phenotype (%) [3]: 10%
Population Mitochondria Different-Phenotype (%) [3]: 4%
Population Mitotic Cells (%) [3]: 26%
Population Normal (%) [3]: 97%
Population Pyknosed Nuclei (%) [3]: 13%
Population Tubulin-Different-Phenotype (%) [3]: 5%
Total Cell Count [3]: 220
Population Apoptotic (%) [4]: 80%
Population Fragmented Nuclei (%) [4]: 20%
Population Healthy Nuclei (%) [4]: 68%
Population Hoechst High Intensity Objects (%) [4]: 0%
Population Membrane Permeable-Phenotype (%) [4]: 9%
Population Mitochondria Different-Phenotype (%) [4]: 3%
Population Mitotic Cells (%) [4]: 20%
Population Normal (%) [4]: 100%
Population Pyknosed Nuclei (%) [4]: 11%
Population Tubulin-Different-Phenotype (%) [4]: 4%
Total Cell Count [4]: 135
Population Apoptotic (%) [5]: 89%
Population Fragmented Nuclei (%) [5]: 18%
Population Healthy Nuclei (%) [5]: 75%
Population Hoechst High Intensity Objects (%) [5]: 0%
Population Membrane Permeable-Phenotype (%) [5]: 5%
Population Mitochondria Different-Phenotype (%) [5]: 3%
Population Mitotic Cells (%) [5]: 10%
Population Normal (%) [5]: 99%
Population Pyknosed Nuclei (%) [5]: 6%
Population Tubulin-Different-Phenotype (%) [5]: 2%
Total Cell Count [5]: 314
Population Apoptotic (%) [6]: 83%
Population Healthy Nuclei (%) [6]: 77%
Population Membrane Permeable-Phenotype (%) [6]: 9%
Population Mitotic Cells (%) [6]: 16%
Population Pyknosed Nuclei (%) [6]: 3%
Population Tubulin-Different-Phenotype (%) [6]: 4%
Total Cell Count [6]: 157
Population Apoptotic (%) [7]: 80%
Population Fragmented Nuclei (%) [7]: 28%
Population Healthy Nuclei (%) [7]: 58%
Population Hoechst High Intensity Objects (%) [7]: 1%
Population Membrane Permeable-Phenotype (%) [7]: 8%
Population Mitochondria Different-Phenotype (%) [7]: 8%
Population Mitotic Cells (%) [7]: 19%
Population Normal (%) [7]: 98%
Population Pyknosed Nuclei (%) [7]: 12%
Population Tubulin-Different-Phenotype (%) [7]: 2%
Total Cell Count [7]: 257
Population Apoptotic (%) [8]: 88%
Population Fragmented Nuclei (%) [8]: 21%
Population Healthy Nuclei (%) [8]: 66%
Population Membrane Permeable-Phenotype (%) [8]: 10%
Population Mitochondria Different-Phenotype (%) [8]: 1%
Population Mitotic Cells (%) [8]: 11%
Population Tubulin-Different-Phenotype (%) [8]: 9%
Total Cell Count [8]: 141
Population Apoptotic (%) [9]: 94%
Population Fragmented Nuclei (%) [9]: 12%
Population Healthy Nuclei (%) [9]: 79%
Population Hoechst High Intensity Objects (%) [9]: 1%
Population Membrane Permeable-Phenotype (%) [9]: 5%
Population Mitochondria Different-Phenotype (%) [9]: 2%
Population Mitotic Cells (%) [9]: 5%
Population Normal (%) [9]: 98%
Population Pyknosed Nuclei (%) [9]: 8%
Population Tubulin-Different-Phenotype (%) [9]: 4%
Total Cell Count [9]: 459
Population Apoptotic (%) [10]: 100%
Population Fragmented Nuclei (%) [10]: 15%
Population Membrane Permeable-Phenotype (%) [10]: 9%
Population Mitochondria Different-Phenotype (%) [10]: 1%
Population Mitotic Cells (%) [10]: 0%
Population Pyknosed Nuclei (%) [10]: 4%
Population Tubulin-Different-Phenotype (%) [10]: 5%
Total Cell Count [10]: 218
Population Apoptotic (%) [11]: 81%
Population Fragmented Nuclei (%) [11]: 22%
Population Healthy Nuclei (%) [11]: 62%
Population Hoechst High Intensity Objects (%) [11]: 2%
Population Membrane Permeable-Phenotype (%) [11]: 11%
Population Mitochondria Different-Phenotype (%) [11]: 4%
Population Mitotic Cells (%) [11]: 18%
Population Normal (%) [11]: 97%
Population Pyknosed Nuclei (%) [11]: 14%
Population Tubulin-Different-Phenotype (%) [11]: 5%
Total Cell Count [11]: 305
Population Apoptotic (%) [12]: 96%
Population Fragmented Nuclei (%) [12]: 15%
Population Healthy Nuclei (%) [12]: 71%
Population Hoechst High Intensity Objects (%) [12]: 1%
Population Membrane Permeable-Phenotype (%) [12]: 4%
Population Mitotic Cells (%) [12]: 4%
Population Normal (%) [12]: 98%
Population Pyknosed Nuclei (%) [12]: 12%
Population Tubulin-Different-Phenotype (%) [12]: 2%
Total Cell Count [12]: 206

CN(C)C(=O)Cn1cc(-c2ccc(-c3nnc4ccccn34)cc2)cn1
Population Apoptotic (%) [1]: 90%
Population Fragmented Nuclei (%) [1]: 25%
Population Healthy Nuclei (%) [1]: 66%
Population Hoechst High Intensity Objects (%) [1]: 1%
Population Membrane Permeable-Phenotype (%) [1]: 6%
Population Mitochondria Different-Phenotype (%) [1]: 1%
Population Mitotic Cells (%) [1]: 9%
Population Normal (%) [1]: 98%
Population Pyknosed Nuclei (%) [1]: 8%
Population Tubulin-Different-Phenotype (%) [1]: 3%
Total Cell Count [1]: 251
Population Fragmented Nuclei (%) [2]: 22%
Population Healthy Nuclei (%) [2]: 68%
Population Hoechst High Intensity Objects (%) [2]: 0%
Population Membrane Permeable-Phenotype (%) [2]: 3%
Population Mitochondria Different-Phenotype (%) [2]: 6%
Population Normal (%) [2]: 99%
Population Pyknosed Nuclei (%) [2]: 9%
Population Tubulin-Different-Phenotype (%) [2]: 4%
Total Cell Count [2]: 123
Population Apoptotic (%) [3]: 95%
Population Fragmented Nuclei (%) [3]: 26%
Population Healthy Nuclei (%) [3]: 65%
Population Hoechst High Intensity Objects (%) [3]: 1%
Population Membrane Permeable-Phenotype (%) [3]: 4%
Population Mitochondria Different-Phenotype (%) [3]: 1%
Population Mitotic Cells (%) [3]: 4%
Population Normal (%) [3]: 98%
Population Pyknosed Nuclei (%) [3]: 7%
Population Tubulin-Different-Phenotype (%) [3]: 3%
Total Cell Count [3]: 298
Population Apoptotic (%) [4]: 90%
Population Fragmented Nuclei (%) [4]: 11%
Population Healthy Nuclei (%) [4]: 81%
Population Mitochondria Different-Phenotype (%) [4]: 0%
Population Mitotic Cells (%) [4]: 10%
Total Cell Count [4]: 140
Population Apoptotic (%) [5]: 94%
Population Fragmented Nuclei (%) [5]: 22%
Population Healthy Nuclei (%) [5]: 71%
Population Hoechst High Intensity Objects (%) [5]: 0%
Population Membrane Permeable-Phenotype (%) [5]: 4%
Population Mitochondria Different-Phenotype (%) [5]: 2%
Population Mitotic Cells (%) [5]: 5%
Population Normal (%) [5]: 99%
Population Pyknosed Nuclei (%) [5]: 5%
Population Tubulin-Different-Phenotype (%) [5]: 1%
Total Cell Count [5]: 315
Population Apoptotic (%) [6]: 100%
Population Fragmented Nuclei (%) [6]: 17%
Population Healthy Nuclei (%) [6]: 74%
Population Membrane Permeable-Phenotype (%) [6]: 7%
Population Mitochondria Different-Phenotype (%) [6]: 7%
Population Mitotic Cells (%) [6]: 0%
Population Normal (%) [6]: 100%
Population Pyknosed Nuclei (%) [6]: 8%
Population Tubulin-Different-Phenotype (%) [6]: 4%
Total Cell Count [6]: 131
Population Apoptotic (%) [7]: 86%
Population Fragmented Nuclei (%) [7]: 22%
Population Healthy Nuclei (%) [7]: 66%
Population Hoechst High Intensity Objects (%) [7]: 2%
Population Membrane Permeable-Phenotype (%) [7]: 4%
Population Mitochondria Different-Phenotype (%) [7]: 1%
Population Mitotic Cells (%) [7]: 13%
Population Normal (%) [7]: 97%
Population Pyknosed Nuclei (%) [7]: 11%
Population Tubulin-Different-Phenotype (%) [7]: 2%
Total Cell Count [7]: 333
Population Apoptotic (%) [8]: 87%
Population Fragmented Nuclei (%) [8]: 10%
Population Healthy Nuclei (%) [8]: 85%
Population Hoechst High Intensity Objects (%) [8]: 1%
Population Membrane Permeable-Phenotype (%) [8]: 7%
Population Mitotic Cells (%) [8]: 12%
Population Normal (%) [8]: 98%
Population Pyknosed Nuclei (%) [8]: 4%
Population Tubulin-Different-Phenotype (%) [8]: 3%
Total Cell Count [8]: 180
Population Apoptotic (%) [9]: 87%
Population Fragmented Nuclei (%) [9]: 16%
Population Healthy Nuclei (%) [9]: 75%
Population Hoechst High Intensity Objects (%) [9]: 2%
Population Membrane Permeable-Phenotype (%) [9]: 4%
Population Mitochondria Different-Phenotype (%) [9]: 2%
Population Mitotic Cells (%) [9]: 12%
Population Normal (%) [9]: 97%
Population Pyknosed Nuclei (%) [9]: 7%
Population Tubulin-Different-Phenotype (%) [9]: 1%
Total Cell Count [9]: 426
Population Apoptotic (%) [10]: 93%
Population Fragmented Nuclei (%) [10]: 11%
Population Healthy Nuclei (%) [10]: 67%
Population Membrane Permeable-Phenotype (%) [10]: 7%
Population Mitochondria Different-Phenotype (%) [10]: 3%
Population Mitotic Cells (%) [10]: 6%
Population Pyknosed Nuclei (%) [10]: 20%
Population Tubulin-Different-Phenotype (%) [10]: 3%
Total Cell Count [10]: 158
Population Apoptotic (%) [11]: 95%
Population Fragmented Nuclei (%) [11]: 21%
Population Healthy Nuclei (%) [11]: 67%
Population Hoechst High Intensity Objects (%) [11]: 3%
Population Membrane Permeable-Phenotype (%) [11]: 8%
Population Mitochondria Different-Phenotype (%) [11]: 4%
Population Mitotic Cells (%) [11]: 4%
Population Normal (%) [11]: 96%
Population Pyknosed Nuclei (%) [11]: 11%
Population Tubulin-Different-Phenotype (%) [11]: 4%
Total Cell Count [11]: 418
Population Apoptotic (%) [12]: 85%
Population Fragmented Nuclei (%) [12]: 8%
Population Healthy Nuclei (%) [12]: 81%
Population Hoechst High Intensity Objects (%) [12]: 2%
Population Membrane Permeable-Phenotype (%) [12]: 6%
Population Mitochondria Different-Phenotype (%) [12]: 2%
Population Mitotic Cells (%) [12]: 14%
Population Normal (%) [12]: 97%
Population Pyknosed Nuclei (%) [12]: 9%
Population Tubulin-Different-Phenotype (%) [12]: 2%
Total Cell Count [12]: 284
